In ChEMBL document CHEMBL1143415, “Differential fungicidal activities of amphotericin B and voriconazole against Aspergillus species determined by microbroth methodology” (Antimicrob Agents Chemother, 2007):
≈ marks a conversion by molar mass, not a printed value.

Experiments:
Aspergillus terreus [1] = assay: Ratio of MFC for Aspergillus terreus isolate to MIC for Aspergillus terreus isolate; format: functional
Outline: (§1)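 Per-isolate ratio of the XTT-based MFC (24 h post-wash regrowth, absorbance cutoff 0.01) to the 48 h CLSI M38-A MIC, taken as the median of two replicate experiments. A ratio of ≤4 was counted fungicidal and >4 fungistatic.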

Aspergillus fumigatus [2] = assay: Antifungal activity against Aspergillus fumigatus isolate after 24 hrs by microbroth colorimetric XTT method; format: functional, organism-based
Outline: (§2)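 Done after the 48 h M38-A MIC plates. Clear wells and the 0.5× MIC well were aspirated, washed twice with 37°C saline, refilled with fresh RPMI, then incubated 24 h at 37°C. XTT (0.1 mg/ml) with menadione (25 μM), both final, was added for 2 h. A450/630 was read minus background from conidia-free wells. MFC = lowest concentration with absorbance <0.01, a cutoff set by ROC against microscopic growth.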

Aspergillus terreus [3] = assay: Antifungal activity against Aspergillus terreus isolate after 6 to 8 hrs by microbroth colorimetric XTT method relative to control; format: functional
Aspergillus fumigatus [4] = assay: Antifungal activity against Aspergillus fumigatus isolate at 100 CFU infectious rate after 24 hrs by culture-based CFU method; format: functional
Outline: (§3)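 Done after the 48 h M38-A MIC plates. Clear wells and the 0.5× MIC well were pipetted five times, and 20 μl or 100 μl was subcultured on Sabouraud dextrose agar for 24–48 h at 37°C before CFU counting. MFC = lowest concentration giving no growth for each volume.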

Aspergillus fumigatus [5] = assay: Antifungal activity against Aspergillus fumigatus isolate after 48 hrs by NCCLS M38-A broth microdilution method; format: functional
Outline: (§4)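 CLSI M38-A broth microdilution. Conidia came from 5–7 d potato dextrose agar slants at 35°C, suspended in saline with 0.025% Tween 20 and counted by hemacytometer. Final inoculum was 0.5×10^4 to 5×10^4 CFU/ml in RPMI 1640 with MOPS, pH 7.0. Final drug ranges: amphotericin B 0.015–16 mg/liter, voriconazole 0.008–8 mg/liter. Plates ran 48 h at 37°C. MIC = lowest concentration with no visible growth. Duplicate plates; experiments done twice.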

Aspergillus flavus [6] = assay: Antifungal activity against Aspergillus flavus ATCC MYA-3631 after 48 hrs by CLSI M38-A microdilution method; format: functional; outline: as §4
Aspergillus flavus [7] = assay: Antifungal activity against Aspergillus flavus isolate after 6 to 8 hrs by microbroth colorimetric XTT method relative to control; format: functional
Aspergillus terreus [8] = assay: Antifungal activity against Aspergillus terreus isolate after 24 hrs by microbroth colorimetric XTT method; format: functional, organism-based; outline: as §2
Aspergillus terreus [9] = assay: Antifungal activity against Aspergillus terreus ATCC MYA-3633 after 48 hrs by CLSI M38-A microdilution method; format: functional; outline: as §4
Aspergillus fumigatus [10] = assay: Antifungal activity against Aspergillus fumigatus ATCC MYA-3626 after 48 hrs by CLSI M38-A microdilution method; format: functional
Outline: (§5)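 CLSI M38-A broth microdilution in RPMI 1640 (L-glutamine, no bicarbonate, 0.165 M MOPS, pH 7.0). Conidia come from potato dextrose agar slants grown 5 to 7 days at 35°C, suspended in saline with 0.025% Tween 20 and counted by hemacytometer. Final inoculum 0.5 × 10^4 to 5 × 10^4 CFU/ml. Twofold dilutions in flat-bottom plates, 37°C for 48 h. MIC is the lowest concentration with no visible growth. Duplicate plates, two experiments.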

Aspergillus fumigatus [11] = assay: Antifungal activity against Aspergillus fumigatus ATCC MYA-3626 after 24 hrs by microbroth colorimetric XTT method; format: functional; outline: as §2
Aspergillus fumigatus [12] = assay: Antifungal activity against Aspergillus fumigatus isolate after 6 to 8 hrs by microbroth colorimetric XTT method relative to control; format: functional
Aspergillus terreus [13] = assay: Antifungal activity against Aspergillus terreus ATCC MYA-3633 after 24 hrs by microbroth colorimetric XTT method; format: functional; outline: as §2
Aspergillus flavus [14] = assay: Antifungal activity against Aspergillus flavus ATCC MYA-3631 after 24 hrs by microbroth colorimetric XTT method; format: functional; outline: as §2
Aspergillus fumigatus [15] = assay: Ratio of MFC for Aspergillus fumigatus isolate to MIC for Aspergillus fumigatus isolate; format: functional; outline: as §1
Aspergillus flavus [16] = assay: Antifungal activity against Aspergillus flavus ATCC MYA-3631 after 24 to 48 hrs by culture-based CFU method; format: functional; outline: as §3
Aspergillus fumigatus [17] = assay: Antifungal activity against Aspergillus fumigatus isolate after 48 hrs by CLSI M38-A microdilution method; format: functional; outline: as §5
Aspergillus fumigatus [18] = assay: Antifungal activity against Aspergillus fumigatus ATCC MYA-3626 after 24 to 48 hrs by culture-based CFU method; format: functional; outline: as §3
Aspergillus flavus [19] = assay: Antifungal activity against Aspergillus flavus isolate after 24 hrs by microbroth colorimetric XTT method; format: functional, organism-based; outline: as §2
Aspergillus flavus [20] = assay: Ratio of MFC for Aspergillus flavus isolate to MIC for Aspergillus flavus isolate; format: functional; outline: as §1
Aspergillus terreus [21] = assay: Antifungal activity against Aspergillus terreus ATCC MYA-3633 after 24 to 48 hrs by culture-based CFU method; format: functional; outline: as §3
Aspergillus terreus [22] = assay: Antifungal activity against Aspergillus terreus isolate after 48 hrs by CLSI M38-A microdilution method; format: functional; outline: as §4
Aspergillus flavus [23] = assay: Antifungal activity against Aspergillus flavus isolate at 20 CFU infectious rate after 24 hrs by culture-based CFU method; format: functional; outline: as §3
Aspergillus terreus [24] = assay: Antifungal activity against Aspergillus terreus isolate at 100 CFU infectious rate after 24 hrs by culture-based CFU method; format: functional; outline: as §3
Aspergillus flavus [25] = assay: Antifungal activity against Aspergillus flavus isolate after 48 hrs by NCCLS M38-A broth microdilution method; format: functional; outline: as §4
Aspergillus terreus [26] = assay: Antifungal activity against Aspergillus terreus isolate at 20 CFU infectious rate after 24 hrs by culture-based CFU method; format: functional; outline: as §3
Aspergillus fumigatus [27] = assay: Antifungal activity against Aspergillus fumigatus isolate at 20 CFU infectious rate after 24 hrs by culture-based CFU method; format: functional; outline: as §3
Aspergillus flavus [28] = assay: Antifungal activity against Aspergillus flavus isolate after 48 hrs by CLSI M38-A microdilution method; format: functional; outline: as §4
Aspergillus flavus [29] = assay: Antifungal activity against Aspergillus flavus isolate at 100 CFU infectious rate after 24 hrs by culture-based CFU method; format: functional; outline: as §3
Aspergillus terreus [30] = assay: Antifungal activity against Aspergillus terreus isolate after 8 hrs by microbroth colorimetric XTT method relative to control; format: functional
Aspergillus flavus [31] = assay: Antifungal activity against Aspergillus flavus isolate after 8 hrs by microbroth colorimetric XTT method relative to control; format: functional
Aspergillus fumigatus [32] = assay: Antifungal activity against Aspergillus fumigatus isolate after 8 hrs by microbroth colorimetric XTT method relative to control; format: functional

Row | Compound | MFC/MIC ratio (Aspergillus terreus [1]) | EC50 (Aspergillus fumigatus [2]) [µg/mL] | MFC (Aspergillus fumigatus [2]) [µg/mL] | MFC (Aspergillus fumigatus [4]) [µg/mL] | MIC (Aspergillus flavus [6]) [µg/mL] | EC50 (Aspergillus terreus [8]) [µg/mL] | MFC (Aspergillus terreus [8]) [µg/mL] | MIC (Aspergillus terreus [9]) [µg/mL] | MIC (Aspergillus fumigatus [10]) [µg/mL] | MFC (Aspergillus fumigatus [11]) [µg/mL] | MFC (Aspergillus terreus [13]) [µg/mL] | MFC (Aspergillus flavus [14]) [µg/mL] | MFC/MIC ratio (Aspergillus fumigatus [15]) | MFC (Aspergillus flavus [16]) [µg/mL] | MIC (Aspergillus fumigatus [17]) [µg/mL] | MFC (Aspergillus fumigatus [18]) [µg/mL] | EC50 (Aspergillus flavus [19]) [µg/mL] | MFC (Aspergillus flavus [19]) [µg/mL] | MFC/MIC ratio (Aspergillus flavus [20]) | MFC (Aspergillus terreus [21]) [µg/mL] | other results
1 | C[C@@H](c1ncncc1F)[C@](O)(Cn1cncn1)c1ccc(F)cc1F [VORICONAZOLE] | 8 | 2.34 (≈ 6.7 µM) | > 8 | > 8 | 0.5 (≈ 1.43 µM) | 11.7 (≈ 33.5 µM) | > 8 | 0.5 (≈ 1.43 µM) | 1 (≈ 2.86 µM) | > 8 | > 8 | > 4 | > 16 | 0.5 (≈ 1.43 µM) | 0.5 (≈ 1.43 µM) | > 4 | 1.96 (≈ 5.61 µM) | 4 (≈ 11.5 µM) | 4 | 2 (≈ 5.73 µM) | Activity (Aspergillus terreus [3]): 36%; MFC90 (Aspergillus fumigatus [5]): 0.25 µg/mL (≈ 0.716 µM); Activity (Aspergillus flavus [7]): 16%; Activity (Aspergillus fumigatus [12]): 14%; MIC (Aspergillus terreus [22]): 1 µg/mL (≈ 2.86 µM); MFC (Aspergillus flavus [23]): 0.5 µg/mL (≈ 1.43 µM); MFC (Aspergillus terreus [24]): > 8 µg/mL; MFC90 (Aspergillus flavus [25]): 0.25 µg/mL (≈ 0.716 µM); MFC (Aspergillus terreus [26]): 8 µg/mL (≈ 22.9 µM); MFC (Aspergillus fumigatus [27]): 2 µg/mL (≈ 5.73 µM); MIC (Aspergillus flavus [28]): 0.5 µg/mL (≈ 1.43 µM); MFC (Aspergillus flavus [29]): 1 µg/mL (≈ 2.86 µM)
2 | C[C@@H]1[C@H](O)[C@@H](C)/C=C/C=C/C=C/C=C/C=C/C=C/C=C/[C@H](O[C@@H]2O[C@H](C)[C@@H](O)[C@H](N)[C@@H]2O)C[C@@H]2O[C@](O)(C[C@@H](O)C[C@@H](O)[C@H](O)CC[C@@H](O)C[C@@H](O)CC(=O)O[C@H]1C)C[C@H](O)[C@H]2C(=O)O [AMPHOTERICIN B] | 16 | 0.95 (≈ 1.03 µM) | 1 (≈ 1.08 µM) | 2 (≈ 2.16 µM) | 1 (≈ 1.08 µM) | 9.55 (≈ 10.3 µM) | > 16 | 2 (≈ 2.16 µM) | 1 (≈ 1.08 µM) | 1 (≈ 1.08 µM) | > 16 | 2 (≈ 2.16 µM) | 2 | 1 (≈ 1.08 µM) | 1 (≈ 1.08 µM) | 1 (≈ 1.08 µM) | 1.1 (≈ 1.19 µM) | 2 (≈ 2.16 µM) | 2 | > 2 | Activity (Aspergillus terreus [30]): 3%; Activity (Aspergillus flavus [31]): 3%; Activity (Aspergillus fumigatus [32]): 16%; MIC (Aspergillus terreus [22]): 2 µg/mL (≈ 2.16 µM); MFC (Aspergillus flavus [23]): 1 µg/mL (≈ 1.08 µM); MFC (Aspergillus terreus [24]): > 16 µg/mL; MFC (Aspergillus terreus [26]): > 16 µg/mL; MFC (Aspergillus fumigatus [27]): 1 µg/mL (≈ 1.08 µM); MIC (Aspergillus flavus [28]): 1 µg/mL (≈ 1.08 µM); MFC (Aspergillus flavus [29]): 2 µg/mL (≈ 2.16 µM)
